Laboratory results taken from ChEMBL document CHEMBL4049451, “Exploring the Role of N6-Substituents in Potent Dual Acting 5'-C-Ethyltetrazolyladenosine Derivatives: Synthesis, Binding, Functional Assays, and Antinociceptive Effects in Mice ∇” (J Med Chem, 2017).

What was measured:
[1] = target: T1, Adenosine receptor A3 (Rattus norvegicus, UniProt P28647); assay: Displacement of [3H]NECA from recombinant rat adenosine A3 receptor expressed in CHO cell membranes after 3 hrs by microbeta scintillation counting
T1 sequence (P28647 whole entry): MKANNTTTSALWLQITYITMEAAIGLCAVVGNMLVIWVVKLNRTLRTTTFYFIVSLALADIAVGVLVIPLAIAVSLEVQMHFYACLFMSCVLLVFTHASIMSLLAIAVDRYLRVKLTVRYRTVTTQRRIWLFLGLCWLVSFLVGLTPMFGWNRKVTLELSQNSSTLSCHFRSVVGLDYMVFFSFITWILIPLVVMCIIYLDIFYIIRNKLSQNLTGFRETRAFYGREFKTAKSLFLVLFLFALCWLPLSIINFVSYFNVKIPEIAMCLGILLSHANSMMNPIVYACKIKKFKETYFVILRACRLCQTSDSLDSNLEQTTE
In short: (§1)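 CHO membranes with stable human A1, A2A, A3 or rat A3 (1000g then 100 000g spin, stored -80 °C). Competition: hA1 1 nM [3H]CCPA, nonspecific with 1 mM theophylline; hA2A 10 nM [3H]NECA; hA3 1 nM [3H]HEMADO; rA3 30 nM [3H]NECA; latter three nonspecific with 100 μM R-PIA.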

[2] = target: T2, Adenosine receptor A1 (Homo sapiens, UniProt P30542); assay: Agonist activity at recombinant human adenosine A1 receptor expressed in CHO cell membranes assessed as inhibition of forskolin-stimulated adenylyl cyclase activity after 10 mins in presence of [alpha-32P]ATP; format: functional, cell-based
T2 sequence (P30542 whole entry): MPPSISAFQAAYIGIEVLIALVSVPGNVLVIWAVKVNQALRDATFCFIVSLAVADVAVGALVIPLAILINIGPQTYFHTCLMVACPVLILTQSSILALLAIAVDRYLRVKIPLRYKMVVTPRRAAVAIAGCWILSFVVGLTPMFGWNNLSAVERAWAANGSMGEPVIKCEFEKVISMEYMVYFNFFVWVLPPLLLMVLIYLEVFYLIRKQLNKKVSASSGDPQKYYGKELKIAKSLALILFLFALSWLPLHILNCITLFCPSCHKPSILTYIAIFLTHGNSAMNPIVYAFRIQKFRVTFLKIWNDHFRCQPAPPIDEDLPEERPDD
In short: (§2)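 hA1 in CHO cell membranes (single high-speed spin, resuspended in 50 mM Tris/HCl pH 7.4, used immediately); agonist inhibition of forskolin-stimulated adenylyl cyclase; efficacy relative to CCPA as reference full agonist (100%). Geometric means with 95% confidence intervals, n = 3.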

[3] = target: T2, Adenosine receptor A1; assay: Displacement of [3H]CCPA from recombinant human adenosine A1 receptor expressed in CHO cell membranes after 3 hrs by microbeta scintillation counting; in short: as §1
[4] = target: T3, Adenosine receptor A2a (Homo sapiens, UniProt P29274); assay: Displacement of [3H]NECA from recombinant human adenosine A2A receptor expressed in CHO cell membranes after 3 hrs by microbeta scintillation counting; in short: as §1
[5] = target: T4, Adenosine receptor A3 (Homo sapiens, UniProt P0DMS8); assay: Displacement of [3H]HEMADO from recombinant human adenosine […] receptor expressed in CHO cell membranes after 3 hrs by microbeta scintillation counting; in short: as §1
T4 sequence (P0DMS8 whole entry): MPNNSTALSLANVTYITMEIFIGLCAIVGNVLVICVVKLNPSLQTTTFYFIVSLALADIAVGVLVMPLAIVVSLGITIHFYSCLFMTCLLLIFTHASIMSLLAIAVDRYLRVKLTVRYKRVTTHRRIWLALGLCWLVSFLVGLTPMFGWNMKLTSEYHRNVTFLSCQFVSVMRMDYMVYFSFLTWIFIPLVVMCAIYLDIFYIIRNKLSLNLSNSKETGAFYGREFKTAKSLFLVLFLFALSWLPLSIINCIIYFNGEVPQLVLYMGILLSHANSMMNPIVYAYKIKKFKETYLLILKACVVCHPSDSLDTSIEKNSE

[6] = target: T3, Adenosine receptor A2a; assay: Agonist activity at recombinant human adenosine A2A receptor expressed in CHO cell membranes assessed as stimulation of adenylyl cyclase activity by [alpha-32P]ATP assay; format: functional, cell-based
In short: (§3)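 hA2A or hA2B in CHO cell membranes (one high-speed spin, pellet in 50 mM Tris/HCl pH 7.4, used immediately); agonist stimulation of adenylyl cyclase gives EC50; partial agonism judged as efficacy against 100 μM NECA as full agonist. Geometric means, 95% confidence intervals, n = 3.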

[7] = target: T5, Adenosine receptor A2b (Homo sapiens, UniProt P29275); assay: Agonist activity at recombinant human adenosine A2B receptor expressed in CHO cell membranes assessed as stimulation of adenylyl cyclase activity by [alpha-32P]ATP assay; format: functional, cell-based; in short: as §3
T5 sequence (P29275 whole entry): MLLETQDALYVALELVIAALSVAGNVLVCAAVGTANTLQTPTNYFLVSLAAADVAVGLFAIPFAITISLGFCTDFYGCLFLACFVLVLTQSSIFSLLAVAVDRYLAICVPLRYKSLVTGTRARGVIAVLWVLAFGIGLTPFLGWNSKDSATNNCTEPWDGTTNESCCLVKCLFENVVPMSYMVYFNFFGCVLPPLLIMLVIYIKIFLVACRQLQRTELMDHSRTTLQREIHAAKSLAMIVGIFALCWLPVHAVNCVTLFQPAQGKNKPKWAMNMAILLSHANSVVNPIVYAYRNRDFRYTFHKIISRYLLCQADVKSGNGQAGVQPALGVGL

[8] = target: T4, Adenosine receptor A3; assay: Antagonist activity at recombinant human adenosine A3 receptor expressed in CHO cell membranes assessed as reversal of NECA-mediated inhibition of adenylyl cyclase activity after 10 mins by [alpha-32P]ATP assay; format: functional, cell-based
[9] = target: T6, Adenosine receptor A1 (Homo sapiens) (UniProt P30542); assay: Agonist activity at recombinant human adenosine A1 receptor expressed in CHO cell membranes assessed as inhibition of forskolin-stimulated adenylyl cyclase activity after 10 mins relative to CCPA; format: functional, cell-based; in short: as §2
T6 sequence (whole entry): T2 sequence (P30542 whole entry)

[10] = target: T3, Adenosine receptor A2a; assay: Agonist activity at recombinant human adenosine A2A receptor expressed in CHO cell membranes assessed as stimulation of adenylyl cyclase activity relative to NECA; format: functional, cell-based; in short: as §3
[11] = target: T7, Adenosine receptor A2b (Homo sapiens) (UniProt P29275); assay: Agonist activity at recombinant human adenosine A2B receptor expressed in CHO cell membranes assessed as stimulation of adenylyl cyclase activity relative to NECA; format: functional, cell-based; in short: as §3
T7 sequence (whole entry): T5 sequence (P29275 whole entry)

[12] = species on record: Homo sapiens; assay: Selectivity ratio of Ki for recombinant human adenosine A2A receptor expressed in CHO cell membranes to Ki for recombinant human adenosine A1 receptor expressed in CHO cell membranes; format: cell-based; in short: as §1
[13] = species on record: Homo sapiens; assay: Selectivity ratio of Ki for recombinant human adenosine A2A receptor expressed in CHO cell membranes to Ki for recombinant human adenosine A3 receptor expressed in CHO cell membranes; format: cell-based; in short: as §1
[14] = target: Adenosine receptors; A1 & A3 (Homo sapiens) (UniProt P30542+P0DMS8); assay: Selectivity ratio of Ki for recombinant human adenosine A3 receptor expressed in CHO cell membranes to Ki for recombinant human adenosine A1 receptor expressed in CHO cell membranes; format: cell-based; in short: as §1
[15] = Selectivity ratio of Ki for recombinant rat adenosine A3 receptor expressed in CHO cell membranes to Ki for recombinant human adenosine A3 receptor expressed in CHO cell membranes; format: cell-based; in short: as §1

T3 sequence (P29274 whole entry): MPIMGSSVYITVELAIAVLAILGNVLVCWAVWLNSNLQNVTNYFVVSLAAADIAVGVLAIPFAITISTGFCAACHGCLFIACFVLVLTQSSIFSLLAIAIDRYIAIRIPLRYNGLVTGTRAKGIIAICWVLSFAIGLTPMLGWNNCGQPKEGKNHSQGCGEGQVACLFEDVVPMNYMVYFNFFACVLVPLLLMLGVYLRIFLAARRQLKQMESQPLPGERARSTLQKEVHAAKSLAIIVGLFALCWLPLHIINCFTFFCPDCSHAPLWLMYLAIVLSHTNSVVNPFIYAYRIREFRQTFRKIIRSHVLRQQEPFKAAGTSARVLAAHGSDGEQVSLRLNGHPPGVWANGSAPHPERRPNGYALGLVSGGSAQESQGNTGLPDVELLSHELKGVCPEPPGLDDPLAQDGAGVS

Structure (SMILES)	Ki [1]	EC50 [2]	Ki [3]	Ki [4]	Ki [5]	EC50 [6]	EC50 [7]	EC50 [8]	Efficacy [9]	Efficacy [10]	Efficacy [11]	Ratio Ki [14]	Ratio Ki [12]	Ratio Ki [13]	Ratio Ki [15]
CCn1nnc([C@H]2O[C@@H](n3cnc4c(Nc5ccc(Cl)cc5F)ncnc43)[C@H](O)[C@@H]2O)n1	21.4 nM	–	–	–	–	–	–	–	–	–	–	–	–	–	–
CCn1nnc([C@H]2O[C@@H](n3cnc4c(NCc5cccc(Br)c5)nc(Cl)nc43)[C@H](O)[C@@H]2O)n1	–	72.8 nM	1.79 nM	58.2 nM	0.345 nM	13.3 nM	1650 nM	9.64 nM	> 90%	> 90%	> 90%	0.19	32	171	–
CCn1nnc([C@H]2O[C@@H](n3cnc4c(NCc5cccc(Br)c5)ncnc43)C(O)C2O)n1 (single isomer, unassigned)	4.11 nM	45.1 nM	0.95 nM	24.5 nM	0.393 nM	4.46 nM	408 nM	2.07 nM	> 90%	> 90%	> 90%	0.4	25	61	10
CCn1nnc([C@H]2O[C@@H](n3cnc4c(NCC5CC5)nc(Cl)nc43)[C@H](O)[C@@H]2O)n1	–	7.21 nM	0.454 nM	329 nM	0.313 nM	28.6 nM	1960 nM	14.4 nM	> 90%	> 90%	> 90%	0.66	725	1100	–
CCn1nnc([C@H]2O[C@@H](n3cnc4c(NCc5cccc(F)c5)nc(Cl)nc43)[C@H](O)[C@@H]2O)n1	–	239 nM	6.04 nM	242 nM	0.806 nM	31.3 nM	2230 nM	31.5 nM	> 90%	> 90%	> 90%	0.13	40	299	–
CCn1nnc([C@H]2O[C@@H](n3cnc4c(NCc5ccc(Cl)cc5F)nc(Cl)nc43)[C@H](O)[C@@H]2O)n1	–	539 nM	17.6 nM	881 nM	5.17 nM	96.5 nM	> 30000 nM	105 nM	> 90%	> 90%	> 90%	0.29	50	170	–
CCn1nnc([C@H]2O[C@@H](n3cnc4c(NCc5cccs5)nc(Cl)nc43)[C@H](O)[C@@H]2O)n1	–	222 nM	6.02 nM	286 nM	1.59 nM	38.4 nM	2140 nM	44.7 nM	> 90%	> 90%	> 90%	0.26	47	180	–

Now from value to compound, other results behind:

Ki [1]	EC50 [2]	Ki [3]	Ki [4]	Ki [5]	EC50 [6]	EC50 [7]	EC50 [8]	Efficacy [9]	Efficacy [10]	Efficacy [11]	Ratio Ki [14]	Structure (SMILES)	Ratio Ki [12]	Ratio Ki [13]	Ratio Ki [15]
600 nM	–	–	–	–	–	–	–	–	–	–	–	CCn1nnc([C@H]2O[C@@H](n3cnc4c(NC)nc(Cl)nc43)[C@H](O)[C@@H]2O)n1	–	–	–
228 nM	–	–	–	–	–	–	–	–	–	–	–	CCn1nnc([C@H]2O[C@@H](n3cnc4c(N)ncnc43)[C@H](O)[C@@H]2O)n1	–	–	–
22.6 nM	230 nM	4.28 nM	252 nM	4.67 nM	40.7 nM	1290 nM	25.4 nM	> 90%	> 90%	> 90%	1.09	CCn1nnc([C@H]2O[C@@H](n3cnc4c(NCc5ccc(Cl)cc5F)ncnc43)C(O)C2O)n1 (single isomer, unassigned)	59	54	4.8
33.1 nM	552 nM	10.7 nM	342 nM	4.85 nM	54.3 nM	1930 nM	125 nM	> 90%	> 90%	> 90%	0.45	CCn1nnc([C@H]2O[C@@H](n3cnc4c(NCc5ccco5)ncnc43)C(O)C2O)n1 (single isomer, unassigned)	32	70	6.8
–	341 nM	7.64 nM	663 nM	1.31 nM	60.2 nM	2570 nM	52.4 nM	> 90%	> 90%	> 90%	0.17	CCn1nnc([C@H]2O[C@@H](n3cnc4c(NCc5ccco5)nc(Cl)nc43)[C@H](O)[C@@H]2O)n1	87	506	–
–	116 nM	2.71 nM	110 nM	0.387 nM	16 nM	2390 nM	7.61 nM	> 90%	> 90%	> 90%	0.14	CCn1nnc([C@H]2O[C@@H](n3cnc4c(NCc5cccc(Cl)c5)nc(Cl)nc43)[C@H](O)[C@@H]2O)n1	40	282	–
212 nM	–	–	–	–	–	–	–	–	–	–	–	CCn1nnc([C@H]2O[C@@H](n3cnc4c(N)nc(Cl)nc43)[C@H](O)[C@@H]2O)n1	–	–	–
–	7.21 nM	0.538 nM	274 nM	0.461 nM	21.5 nM	677 nM	14.1 nM	–	–	–	0.86	CCn1nnc([C@H]2O[C@@H](n3cnc4c(NC5CC5)nc(Cl)nc43)[C@H](O)[C@@H]2O)n1	509 to 510	596	–
